The values that follow come from ChEMBL document CHEMBL1148334, “Design and synthesis of novel biologically active thrombin receptor non-peptide mimetics based on the pharmacophoric cluster Phe/Arg/NH2 of the Ser42-Phe-Leu-Leu-Arg46 motif sequence: platelet aggregation and relaxant activities” (J Med Chem, 2004).

For assay [1], the species on record is Homo sapiens. Briefly: In vitro inhibitory concentration against thrombin-induced platelet aggregation in human platelet-rich plasma in presence of thrombin at 0.30 IU/mL. Type of assay: functional. An outline of the steps: (§1)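 Healthy drug-free donors' venous blood centrifuged 800 rpm 8 min RT; PRP diluted with PPP to 2 × 10⁸ platelets/mL, one donor per series. PRP stirred (1100 rpm) with compound 0.05-1 mM ≥4 min, then bovine thrombin added at 37 °C; light transmittance recorded 4 min, PPP = 100%, PRP = 0%. Studies finished within 1 h of collection.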

The species entered for assay [2] is Rattus norvegicus. Briefly: Maximal relaxing effect in isolated rat aortic rings with endothelium precontracted with 1 uM phenylephrine at 0.1-100 uM concentration; Range is 1.3-42.7%. Type of assay: functional, Aorta. In short, it runs like this: (§2)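 Thoracic aorta of adult male Wistar rats cut into 2 mm rings, one with intact and one with mechanically removed endothelium. Superfused 1 mL/min with modified Tyrode-type buffer, 37 °C, pH 7.44, carbogen; basal tension 2 g, isometric force. Endothelium checked with 1 µM carbachol against 1 µM phenylephrine. Compounds added 30 min after perfusion, on phenylephrine tone; some rings pretreated with 300 µM L-NAME. Mean ± SEM.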

For assay [3], the species on record is Rattus norvegicus. As to the kind of experiment: Relaxing effect dependent on nitric oxide in isolated rat aortic rings at 0.1-100 uM compound concentration; Range is 0-25%. It is filed as functional, Aorta. In short, it runs like this:
as §2

Assay [4] can be described thus: Relative potency (REC) is the ratio of concentration of compound to the concentration of SFLLR-NH2 for producing equal relaxing effect on the isolated rat aortic rings. It is filed as functional, Aorta.
The species entered for assay [5] is Homo sapiens. As to the kind of experiment: In vitro inhibitory concentration against thrombin-induced platelet aggregation in human platelet-rich plasma in presence of thrombin at 0.20 IU/mL. Type of assay: functional. An outline of the steps: as §1
Assay [6] is filed under the species Homo sapiens. As to the kind of experiment: In vitro inhibitory concentration against thrombin-induced platelet aggregation in human platelet-rich plasma in presence of thrombin at 0.25 IU/mL. Type of assay: functional. An outline of the steps:
as §1

For assay [7], the species on record is Rattus norvegicus. As to the kind of experiment: Maximal relaxing effect in isolated rat aortic rings without endothelium precontracted with 1 uM phenylephrine at 0.1-100 uM concentration; Range is 2.3-14%. Type of assay: functional, Aorta. An outline of the steps: as §2
The species named for assay [8] is Rattus norvegicus. As to the kind of experiment: Reduction of maximal relaxing response in isolated rat aortic rings precontracted with Nomega-nitro-L-arginine (L-NAME) at 0.1-100 uM concentration; Range is 17-18%. It is filed as functional, Aorta. In short, it runs like this: as §2
The species named for assay [9] is Rattus norvegicus. As to the kind of experiment: Maximal relaxing effect of compound in isolated rat aortic rings precontracted phenylephrine at 100 uM concentration. Type of assay: functional, Aorta. An outline of the steps:
as §2

The species named for assay [10] is Rattus norvegicus. As to the kind of experiment: Maximal relaxing effect in isolated rat aortic rings with endothelium precontracted with 1 uM phenylephrine at 0.1-100 uM concentration; Range is 1.8-40.7%. It is filed as functional, Aorta. In short, it runs like this:
as §2

The species named for assay [11] is Rattus norvegicus. As to the kind of experiment: Contraction in isolated rat aortic rings without endothelium at 10-100 uM concentration; Range is 2-3%. Type of assay: functional, Aorta. In short, it runs like this: as §2
Assay [12] is filed under the species Rattus norvegicus. Briefly: Maximal relaxing effect of compound in isolated rat aortic rings precontracted with 1 uM phenylephrine at 100 uM concentration. It is filed as functional, Aorta. In short, it runs like this: as §2
The species named for assay [13] is Homo sapiens. As to the kind of experiment: Inhibitory concentration against SFLLR-NH2 (2.5 uM) induced platelet aggregation in human platelet-rich plasma. Type of assay: functional, organism-based. An outline of the steps: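 Human PRP (2 × 10⁸ platelets/mL, healthy donors) stirred with compound, then aggregation triggered by SFLLR-NH₂ 2.5 µM instead of thrombin; optical aggregometry read-out.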

One may read the IC50 as the concentration needed to halve the response being measured. Regarding `NC(N)=NCCCCCC(=O)NCC1CCN(C(=O)C(N)Cc2ccccc2)CC1` (stereo not given), the IC50 in the assay filed under Homo sapiens [1] was 870 µM; in the assay filed under Homo sapiens [5], more than 1000 µM; in the assay filed under Homo sapiens [6] it was more than 1000 µM. For the same compound, the Max efficacy turned out to be 42.7% in the assay filed under Rattus norvegicus [2] and 14% in the assay listed under Rattus norvegicus [7]. In the assay filed under Rattus norvegicus [3], the Relaxation turned out to be 25%. Further, the Relative potency in assay [4] was 13.6. Besides, the Reduction in the assay listed under Rattus norvegicus [8] is given as 18%.
With `N=C(N)NCCCCCC(=O)NC1CCN(C(=O)Cc2ccccc2)C1` (stereo not given), the figures for the IC50 in the assay filed under Homo sapiens [1], in the assay listed under Homo sapiens [5] and in the assay filed under Homo sapiens [6] were 210 µM, 110 µM and 120 µM, respectively. The Relative potency in [4] is given as 17.3. The same compound gave a Max efficacy in the assay filed under Rattus norvegicus [9] of 37.5%.
In the assay filed under Rattus norvegicus [10], `NC(N)=NCCCCCC(=O)NC1CCN(C(=O)C(N)Cc2ccccc2)C1` (stereo not given) came in with a Max efficacy of 40.7%. Further, the results for the IC50 in the assay listed under Homo sapiens [1], in the assay filed under Homo sapiens [5] and in the assay listed under Homo sapiens [6] were 390 µM, 420 µM and 340 µM, respectively. Further, the Relative potency in [4] is given as 24. In addition, the Contraction in the assay listed under Rattus norvegicus [11] worked out at 3%.
As for `N=C(N)NCCCCCC(=O)NCC1CCN(C(=O)Cc2ccccc2)CC1`, the IC50 in the assay listed under Homo sapiens [1] is more than 250 µM; in the assay filed under Homo sapiens [5] it was 140 µM; in the assay filed under Homo sapiens [6] it was more than 250 µM. The Max efficacy in the assay listed under Rattus norvegicus [12] is 91.4%. Also, the Relative potency in assay [4] was determined as 0.06.
As to `N=C(N)NCCCCCC(=O)N1CCN(C(=O)Cc2ccccc2)CC1`, the IC50 is 780 µM in the assay filed under Homo sapiens [13], 440 µM in the assay listed under Homo sapiens [1], 460 µM in the assay listed under Homo sapiens [5] and 510 µM in the assay filed under Homo sapiens [6]. In addition, the Max efficacy in the assay listed under Rattus norvegicus [12] is 81%. In addition, the Relative potency in [4] was 0.19.
With `NC(N)=NCCCCCC(=O)N1CCN(C(=O)C(N)Cc2ccccc2)CC1` (stereo not given), the IC50 in the assay listed under Homo sapiens [13] was 370 µM; in the assay filed under Homo sapiens [1], 240 µM; in the assay listed under Homo sapiens [5] it was 120 µM; in the assay listed under Homo sapiens [6], 90 µM. In addition, in [4], the Relative potency amounted to 38.2.
